Assay results of several laboratories.
Each line is one published result; the experiments were not run side by side.
Target: 3-phosphoinositide-dependent protein kinase 1 (PDPK1, Homo sapiens, UniProt O15530)
Residues used in one study (O15530 1-556): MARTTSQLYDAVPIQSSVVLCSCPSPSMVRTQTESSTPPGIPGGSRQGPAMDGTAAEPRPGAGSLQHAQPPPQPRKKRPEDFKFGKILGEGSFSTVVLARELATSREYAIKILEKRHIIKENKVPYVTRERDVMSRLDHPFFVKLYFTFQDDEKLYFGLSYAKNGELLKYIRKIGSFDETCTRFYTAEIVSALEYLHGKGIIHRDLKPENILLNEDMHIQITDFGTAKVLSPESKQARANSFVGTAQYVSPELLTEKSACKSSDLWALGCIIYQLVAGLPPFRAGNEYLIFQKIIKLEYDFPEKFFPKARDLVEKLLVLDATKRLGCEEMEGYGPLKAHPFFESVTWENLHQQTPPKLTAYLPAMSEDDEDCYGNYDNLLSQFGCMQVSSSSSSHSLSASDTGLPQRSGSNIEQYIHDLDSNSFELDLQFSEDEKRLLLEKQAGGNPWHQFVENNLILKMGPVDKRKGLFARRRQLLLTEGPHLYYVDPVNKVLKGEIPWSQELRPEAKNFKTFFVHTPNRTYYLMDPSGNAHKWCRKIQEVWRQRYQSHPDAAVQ

CS(=O)(=O)Nc1cccc(-c2csc(NC(=O)CSc3nc4nccnc4c(=O)n3CCc3ccccc3)n2)c1  inhibition (enzyme activity; inhibitor; 10 µM): 7%
CC(C)COc1cccc(Cl)c1-c1cc2cnc(N)nc2nc1N1C[C@@H]2[C@@H](N)[C@@H]2C1  inhibition (enzyme activity; inhibitor; FRET; 25 µM): 0%
CN(C)C1CCN(CC#Cc2nn(C3CCCC3)c3nc(NCc4ccccc4)ncc23)C1 (centres unmarked)  inhibition (enzyme activity; inhibitor; FRET; 10 µM): 3%
c1ccc(CNc2nc(N3CCOc4ccccc43)nc3c2CCCC3)cc1  inhibition (target engagement in cells; inhibitor; chemoproteomics; 20 mM): -11.8%
CNC(=O)c1cc(Oc2ccc(NC(=O)Nc3ccc(Cl)c(C(F)(F)F)c3)cc2)ccn1  inhibition (enzyme activity; inhibitor; 0.3 µM): -2%
COc1cc(C[C@H]2C(=O)OC[C@@H]2Cc2ccc(OC)c(OC)c2)ccc1O  inhibition (enzyme activity; inhibitor; ADP detection; 100 µM): 18.6%
CCN(CC)CCNC(=O)c1c(C)[nH]c(/C=C2\C(=O)Nc3ccc(F)cc32)c1C  inhibition (binding; competition with immobilised ligand; 10 µM): 71%
CC/C(=N\NC(=O)NCc1cccc(O)c1)c1ccc(O)c(C)c1O  inhibition (enzyme activity; inhibitor; 0.1 µM): -1.2%
CCCS(=O)(=O)Nc1ccc(F)c(C(=O)c2c[nH]c3ncc(-c4ccc(Cl)cc4)cc23)c1F  inhibition (enzyme activity; inhibitor; 1 µM): < 10%
Cc1ccc(Nc2nccc(N(C)c3ccc4c(C)n(C)nc4c3)n2)cc1S(N)(=O)=O  inhibition (enzyme activity; inhibitor; 0.3 µM): 5%
COc1cc2ncnc(Nc3ccc(Oc4ccccc4)c(C)c3C)c2cc1OC  inhibition (enzyme activity; inhibitor; 1 µM): -2%
